Screening data: PubChem BioAssay, several laboratories
NTR1 agonist – activates human neurotensin receptor 1; P30989; NTR1-U2OS beta-arrestin-GFP spot imaging, agonist mode; activation, % at 20 µM; actives 0.17% (n = 330,000);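 active = activation at or above 40% of the spot to cytoplasm intensity ratio, with at least 20 cells analyzed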;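 note: 0% = DMSO without peptide and 100% = 100 nM NTR1 peptide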
Target sequence (P30989 whole entry, looked up): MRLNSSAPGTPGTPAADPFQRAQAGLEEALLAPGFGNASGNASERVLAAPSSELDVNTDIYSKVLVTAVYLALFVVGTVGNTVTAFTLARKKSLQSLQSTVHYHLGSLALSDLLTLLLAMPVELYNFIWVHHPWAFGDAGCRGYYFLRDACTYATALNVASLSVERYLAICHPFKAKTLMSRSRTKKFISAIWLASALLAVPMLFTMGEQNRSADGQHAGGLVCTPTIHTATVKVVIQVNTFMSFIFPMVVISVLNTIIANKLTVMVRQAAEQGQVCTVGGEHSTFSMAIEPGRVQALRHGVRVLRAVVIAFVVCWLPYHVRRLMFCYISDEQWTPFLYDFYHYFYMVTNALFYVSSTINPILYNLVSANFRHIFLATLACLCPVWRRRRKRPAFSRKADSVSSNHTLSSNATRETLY
MC4R antag cAMP – human MC4R antagonism in cAMP assay | P32245 | MC4R-expressing cells, MTII-stimulated cAMP, LANCE TR-FRET | inhibition, % at 6.5 µM | actives 0.48% (n = 360,000) | AID 540295;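 active = inhibition above its plate's cutoff, the mean of tested wells on that plate plus 3 SD, cut at about 29% in these data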;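 note: 0% = Melanotan II alone and 100% = Melanotan II plus saturating MCL0020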
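Material: human MC4R-expressing U2OS cells. Probe or stimulus: Melanotan II challenge. Dosing: 6.5 µM single dose. Times: 30-min compound, 1-h challenge, 1-h detection, room temperature. Technique: TR-FRET with Eu-cAMP and labeled anti-cAMP, 671 nm. Replication: singlicate.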
A1 inh – inhibitors of the anti-apoptotic protein A1, read as caspase activation; AID 2462; caspase activation, % (no concentration beside the values); MEF A1-2A-BIM cells, Caspase-Glo 3/7 luminescence, 3 h; percent of clofoctol response, vehicle zero; actives 0.066% (n = 330,000);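 active = over half of replicate activation scores above 10%, or exactly half above 10 with the replicate mean above 10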
Exocytosis inh – lytic granule exocytosis inhibition; TALL-104 LAMP-1 surface exposure, flow cytometry; cells stimulated with thapsigargin and PMA; inhibition, % at 10 µM; actives 0.66% (n = 360,000); AID 651702;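 active = inhibition above about 55%, limit read from the data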
MC4R barr agon – activates human MC4R beta-arrestin recruitment; actives 0.98% (n = 360,000); P32245; AID 540308; U2OS MC4R beta-arrestin complementation, luminescence; percent of melanotan II response, DMSO zero; activation, % at 8.9 µM;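 active = activation above a per-plate cutoff, the mean activation of sample wells on that plate plus 3 SD, cut at about 8% in these data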
sPLA2-III inh – Blocks human group III sPLA2 activity | actives 0.56% (n = 370,000) | QFRET BODIPY PC-A2 liposome hydrolysis, fluorescence | Q9NZ20 | inhibition, % at 12.2 µM;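 active = inhibition above mean plus 3 SD of compounds lying within the high and low control bounds, cut at about 19% in these data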;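 note: 0% = median of test compound wells and 100% = no enzyme DMSO wells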
Active calls of the source: *. Sampled rows, rich in hits. Any-hit rate of the full collection: about 2.5%.

What do the screens show for `COC(=O)C1=C(C)N(Cc2cccc(C(F)(F)F)c2)C(=NCc2ccc3c(c2)OCO3)NC1c1cccc(Cl)c1` (stereo not given)?
sPLA2-III inh: 4

Results for CC(=O)Nc1cc(-c2cccc(C(=O)N(C)C)c2)cn2c(-c3ccc(F)cc3)cnc12 ?
MC4R antag cAMP: 10; Exocytosis inh: -10; MC4R barr agon: 9.0*; sPLA2-III inh: 1

How did COc1cccc(C2NC(=S)N(Cc3ccccc3)C(C)=C2C(C)=O)c1 (stereo not given) do in these assays?
sPLA2-III inh: 4

How did COc1ccc(-c2cc(-c3ccc(OC)cc3)c(C#N)c(SC)n2)cc1 do in these assays?
NTR1 agonist: 0; MC4R antag cAMP: 4; A1 inh: 0; Exocytosis inh: 0; MC4R barr agon: -3; sPLA2-III inh: 5

What do the screens show for `C[C@H]1COc2c3ccc(I)cc3nn21`?
sPLA2-III inh: 7

How did O=C(O)c1cccc(NC(CNS(=O)(=O)c2ccc(Cl)cc2)c2ccccc2)c1 (stereo not given) do in these assays?
NTR1 agonist: 0; MC4R antag cAMP: 11; A1 inh: 0; Exocytosis inh: 1; MC4R barr agon: -1; sPLA2-III inh: -53

How did OC(c1ccc(-c2ccccc2)cc1)c1ncc(-c2ccc(C(F)(F)F)cc2)[nH]1 (stereo not given) do in these assays?
MC4R antag cAMP: 11; Exocytosis inh: -1; MC4R barr agon: 9.5*; sPLA2-III inh: -12

What do the screens show for `CC(C)CCNC(=O)NC(=O)CSc1nnc(-c2ccccc2Br)o1`?
NTR1 agonist: 6; MC4R antag cAMP: 9; A1 inh: 0; Exocytosis inh: -6; MC4R barr agon: 8.4*; sPLA2-III inh: -24

How did C[C@H](O)[C@@H]1CN2CCc3c([nH]c4cccc(-c5ccccc5)c34)[C@@H]2C[C@@H]1N(C)C(=O)c1ccco1 do in these assays?
sPLA2-III inh: 4

Results for N#CC(=Cc1cccs1)c1nc(-c2ccc(Cl)cc2)cs1 ?
MC4R antag cAMP: -10; Exocytosis inh: 0; MC4R barr agon: 9.2*; sPLA2-III inh: -7

Results for Cc1ccc(C(=O)N/C(=C\c2ccco2)C(=O)NCCN2CCOCC2)cc1C ?
NTR1 agonist: -1; MC4R antag cAMP: -4; A1 inh: 0; Exocytosis inh: 1; MC4R barr agon: 8.4*; sPLA2-III inh: -6

What do the screens show for `Cc1ccc(-n2c(SCC(=O)Nc3ccc(S(=O)(=O)Nc4cc(C)nc(C)n4)cc3)nnc2-c2cccs2)cc1`?
sPLA2-III inh: -39

How did O=C1/C(=C/c2ccccc2O)SC(=S)N1Cc1cccnc1 do in these assays?
NTR1 agonist: 4; MC4R antag cAMP: -6; A1 inh: -1; Exocytosis inh: 58*; MC4R barr agon: 2; sPLA2-III inh: -2

How did CSc1ccc(-c2cnc(N3CCC(C(N)=O)CC3)s2)cc1 do in these assays?
sPLA2-III inh: 1

Results for Clc1ccc(OCc2nn3c(-c4ccccc4)nnc3s2)c(Cl)c1 ?
NTR1 agonist: 2; MC4R antag cAMP: 12; A1 inh: 0; Exocytosis inh: 2; MC4R barr agon: 8.9*; sPLA2-III inh: 2

Results for FC(F)(F)c1cc(CCN2CCNC[C@@H]2CC2CCCCC2)cc(C(F)(F)F)c1 ?
NTR1 agonist: 12; MC4R antag cAMP: 1; A1 inh: 0; Exocytosis inh: -5; MC4R barr agon: 8.7*; sPLA2-III inh: 18

How did N/C(=N\OC(=O)c1ccccc1Br)c1ccc([N+](=O)[O-])cc1 do in these assays?
NTR1 agonist: 1; MC4R antag cAMP: -16; A1 inh: -1; Exocytosis inh: -4; MC4R barr agon: 8.6*; sPLA2-III inh: 5

How did Cc1c(-c2ccccc2)oc2c(C(=O)N3CCN(c4ccc([N+](=O)[O-])cc4)CC3)cccc2c1=O do in these assays?
NTR1 agonist: 1; MC4R antag cAMP: 15; A1 inh: -1; Exocytosis inh: 90*; MC4R barr agon: -1; sPLA2-III inh: 3

How did CCN1C(c2ccccc2)=C(c2ccccc2)S/C1=C/C=C1\SC(=S)N(C)C1=O do in these assays?
MC4R antag cAMP: 4; Exocytosis inh: 59*; MC4R barr agon: -2; sPLA2-III inh: -2

Results for O=C(COC(=O)c1ccc2[nH]c3c(c2c1)CCCC3)Nc1ccccc1Cl ?
NTR1 agonist: 28; MC4R antag cAMP: 12; A1 inh: -1; Exocytosis inh: -4; MC4R barr agon: 4; sPLA2-III inh: -5

How did CCN1/C(=C/c2ccc3cc(C)ccc3[n+]2C)Sc2ccc3sccc3c21 do in these assays?
MC4R antag cAMP: 14; Exocytosis inh: 62*; MC4R barr agon: 5; sPLA2-III inh: -7

How did Cc1ccc2c(c1)C1CS(=O)(=O)N(CC(C)C)CN1C2 (stereo not given) do in these assays?
sPLA2-III inh: 7

What do the screens show for `Cc1c(C(=O)NC2CCCc3ccccc32)oc2ccc(S(=O)(=O)N3CCCCC3)cc12` (stereo not given)?
NTR1 agonist: 4; MC4R antag cAMP: 17; A1 inh: 0; Exocytosis inh: -4; MC4R barr agon: 0; sPLA2-III inh: -5

How did CN1C2=N[C@H](c3ccccc3Br)CC(=O)N2/C(=C\c2ccccc2)[C@@H]1c1ccccc1 do in these assays?
sPLA2-III inh: -3

Results for COC(=O)c1sc2ncccc2c1OCc1ccc(Cl)cc1 ?
NTR1 agonist: 7; MC4R antag cAMP: 5; A1 inh: 0; Exocytosis inh: -5; MC4R barr agon: 8.8*; sPLA2-III inh: 2

Results for CC1CCc2c(sc(Nc3nc4c(F)cccc4s3)c2C(N)=O)C1 (stereo not given) ?
NTR1 agonist: 3; MC4R antag cAMP: 8; A1 inh: 1; Exocytosis inh: 85*; MC4R barr agon: -1; sPLA2-III inh: -1

How did O=c1cc(N=Nc2ccc(Cl)cc2)[nH]c(=O)[nH]1 do in these assays?
MC4R antag cAMP: 24; A1 inh: -1; Exocytosis inh: 77*; MC4R barr agon: 1; sPLA2-III inh: 6

What do the screens show for `Cc1ccccc1NC(=O)N(C)[C@H]1C[C@H]2c3[nH]c4c(-c5ccccc5)cccc4c3CCN2C(=O)[C@H]1[C@H](C)O`?
sPLA2-III inh: -23

What do the screens show for `C[C@@H]1CN([C@H](C)CO)C(=O)c2c(c3ccccc3n2C)-c2ccccc2CO[C@H]1CN(C)Cc1ccc(C(F)(F)F)cc1`?
MC4R antag cAMP: 23; Exocytosis inh: 4; MC4R barr agon: 3; sPLA2-III inh: -20

What do the screens show for `C[C@H]1CN([C@@H](C)CO)C(=O)CCCn2nncc2CO[C@@H]1CN(C)S(=O)(=O)c1cccs1`?
sPLA2-III inh: 7

What do the screens show for `CN(C)C(=O)c1cccc(-c2cnc3c(NC=O)cc(-c4ccc(N(C)C)cc4)cn23)c1`?
MC4R antag cAMP: -18; Exocytosis inh: -2; MC4R barr agon: 8.6*; sPLA2-III inh: -10
